This is an account of results in article PMC7438818 (CPT: Pharmacometrics & Systems Pharmacology, 2020).

Data set [1] deals with TNFα release. In words: Simulated dose-response and equipotent dose relationship from the PK/PD model. In kind it is in vivo, human. Particulars: for TNFα inhibition at the highest studied doses: dose-response curves. In a few lines:
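The fitted PK/PD model was simulated to give dose-response curves, with response defined as average TNFα inhibition over 24 h after 5 consecutive daily oral doses. Confidence intervals came from repeated simulations using parameters sampled from the estimated covariance matrix. Equipotent doses were defined as those giving the same average inhibition. Their confidence intervals accounted simultaneously for the uncertainty of both dose-responses.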

The conditions of data set [2]: ref data on file, AstraZeneca; cited from earlier work.
Data set [3] relates to TNFα release. In words: TNFα PK/PD model, lipopolysaccharide-stimulated whole blood ex vivo assay. In kind it is in vivo, human. The conditions noted are these: for Sigmoidicity parameter γ: Imax-model of TNFα inhibition. In a few lines: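 Whole blood was drawn straight into LPS-containing tubes and incubated, then ex vivo TNFα was measured. With PK parameters fixed, one common sigmoid Imax model was fitted for both compounds, driven by a weighted sum of plasma and transduction-compartment concentrations. The weight was estimated from data. The driving concentration was total for the test compound and unbound for the reference steroid. Nonlinear mixed effects, FOCE.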

The format of data set [4] is in vivo, human. The procedure, abridged: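 Data pooled from single ascending dose (2–155 mg) and multiple ascending dose (10, 20, 40, 80, 125 mg) studies in healthy volunteers; prediabetic obese cohort and sub-LLOQ (5 nM) data excluded. Two-compartment model with first-order absorption and lag time on total plasma concentrations. Oral dose entered as a linear covariate on relative bioavailability and as a covariate on absorption rate. Lognormal interoccasion variability for days 1 and 5. Fitted by nonlinear mixed effects, FOCE.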

Data set [5] relates to release of the cytokines TNFα, interferon-γ, interleukin-6, interleukin-8, macrophage inflammatory protein-1α and -1β. In kind it is in vivo, human. Particulars: total plasma concentrations; six pro-inflammatory cytokines. In a few lines:
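Static nonlinear mixed effects sigmoid Imax models related observed total plasma drug concentrations to ex vivo LPS-stimulated release of TNFα, IFN-γ, IL-6, IL-8, MIP-1α and MIP-1β. Data were pooled from the single and multiple ascending dose studies. Lognormal between-subject variability was used, with lognormal residual error (additive on log scale). Models were estimated by FOCE.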

The conditions of data set [6]: literature average of plasma protein binding parameters ref 24, 25, 26, 27; cited from earlier work.
Data set [7] is classed as in vivo, human. This is another data set of the same source.
The mark [8] stands for this setting: average over 24 hours following 5 consecutive daily doses.
[9] abbreviates: unbound prednisolone, oral (apparent).

Each structure is given as a SMILES string. Read-outs that look alike come from different tables or passages of the source.

One may read the half-life as how long it takes for the measured level to halve. For `CC(C)[C@H](NC(=O)C(C)(F)F)[C@H](Oc1ccc2c(cnn2-c2ccc(=O)n(C)c2)c1)c1ccccc1` [AZD9567], in the data set with TNFα release [1] (AZD9567 40 mg, average over 24 hours following 5 consecutive daily doses), the “Average TNFα inhibition” value is reported as 43%. In the data set on TNFα release [1] (setting [8]), the “TNFα inhibition at the highest studied doses” value is reported as 60–75%. In the data set with TNFα release [1] (equipotent to prednisolone 20 mg), the “Equipotent dose of AZD9567 (95% CI)” value was 40 mg. In addition, the “Doses required for equipotency relative to prednisolone” value in the data set with TNFα release [1] (in vivo) is “roughly twofold higher doses”. Besides, the Unbound fraction entry in data set [2] is on record as “^c Derived from the estimate of IC50 for total AZD9567 concentrations using an unbound fraction of 0.637%”. Moreover, in the data set with TNFα release [3], the “Sigmoidicity parameter γ” value is 1.40. In the data set on TNFα release [3] (unbound IC50 4.87 nM vs 17.0 nM), the “Potency as inhibitor of TNFα release relative to prednisolone” value is on record as ~ 3.5 fold. Also, the “Absorption rate constant ka0” value in data set [4] (absorption rate in the limit of zero dose) stood at 38.2 h⁻¹. For the same molecule, the “Covariate model (dose on F) s” value in data set [4] (decrease in relative bioavailability F per mg dose, F=1-s×Dose) worked out at 0.00253 mg⁻¹. In data set [4] (dose-dependent absorption rate), the “Covariate model (dose on ka) α” value was found to be 0.0592 mg⁻¹ and the “Covariate model (dose on ka) λ” value was found to be 0.103. Moreover, the “Decrease of relative bioavailability” value in data set [4] (for every additional 4 mg AZD9567 dosed) is given as ~ 1 % unit. Besides, the half-life in data set [4] (human, plasma, oral) was 4.4 h. The “Unbound clearance relative to prednisolone” value in data set [4] (implied by the low fraction unbound) is recorded as “more than fivefold higher unbound clearance”. Moreover, in data set [4] (total AZD9567), the “Intercompartment clearance Q” value came out at 0.500 L/h and the “Peripheral volume of distribution Vp” value turned out to be 392 L. In data set [4] (total AZD9567, oral), the “Clearance CL” value worked out at 3.70 L/h. Further, in data set [4] (total AZD9567, oral (apparent)), the “Central volume of distribution Vc” value is given as 26.8 L. In addition, the “Contribution of the first phase to AUC” value in data set [4] (two-compartment model) came to 88%. The “Inhibition of cytokine release” value in data set [5] is listed as “inhibited the release of the cytokines”.

`C[C@]12C=CC(=O)C=C1CC[C@@H]1[C@@H]2[C@@H](O)C[C@@]2(C)[C@H]1CC[C@]2(O)C(=O)CO` [prednisolone]: in the data set on TNFα release [1] (setting [8]), the “TNFα inhibition at the highest studied doses” value was 60–75%. Moreover, in the data set with TNFα release [1] (equipotent to 40 mg AZD9567, 95% CI of 14–29 mg), the “Equipotent dose of prednisolone” value is on record as 20 mg. Also, the “Estimated TNFα inhibition” value with TNFα release [1] (prednisolone 20 mg, average over 24 hours following 5 consecutive daily doses) was 43%. In data set [6], the “Unbound fraction, high limit, literature average” value was 53% and the “Unbound fraction, low limit, literature average” value is 9%. In the data set on TNFα release [3], the “Sigmoidicity parameter γ” value amounted to 1.33. In addition, in data set [5], the “Inhibition of cytokine release” value is listed as “inhibited the release of the cytokines”. The half-life in data set [7] (human, plasma, oral) was 1.9 h. In addition, in data set [7] (unbound prednisolone), the “Contribution of the first phase to AUC” value is listed as 66%, the “Inter-compartment clearance Q” value stood at 5.81 L/h, the “Mean transit time tm” value amounted to 0.772 h and the “Peripheral volume of distribution Vp” value is recorded as 23.6 L. Also, in data set [7] (setting [9]), the “Central volume of distribution Vc” value came to 352 L and the “Clearance CL” value came out at 110 L/h. Moreover, the “No. of transit compartments n” value in data set [7] (unbound prednisolone, transit compartment absorption) is on record as 8.11.
